{
  "source": "ChEMBL document CHEMBL1157184",
  "about": "“Hymenoic acid, a novel specific inhibitor of human DNA polymerase lambda from a fungus of Hymenochaetaceae sp” (Bioorg Med Chem, 2008)",
  "key": {"[1]": {"compound": "C/C(=C\\CC[C@H](C)C(=O)O)[C@H]1CC[C@H](C(=O)O)CC1", "test": "Inhibition of human DNA polymerase lambda at 60 uM using nucleotide as substrate", "outline": "(§1)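 Kinetics on full-length human pol λ at 0, 20, 40 and 60 μM compound, varying either the template-primer poly(dA)/oligo(dT)12-18 or the nucleotide substrate dTTP. Km and Vmax (pmol/h) came from Lineweaver-Burk plots and Ki from Dixon plots.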"}, "[2]": {"compound": "C/C(=C\\CC[C@H](C)C(=O)O)[C@H]1CC[C@H](C(=O)O)CC1", "test": "Inhibition of human DNA polymerase lambda at 60 uM using template primer as as substrate", "outline": "as §1"}, "[3]": {"compound": "C/C(=C\\CC[C@H](C)C(=O)O)[C@H]1CC[C@H](C(=O)O)CC1", "test": "Inhibition of human DNA polymerase lambda at 40 uM using template primer as as substrate", "outline": "as §1"}, "[4]": {"compound": "C/C(=C\\CC[C@H](C)C(=O)O)[C@H]1CC[C@H](C(=O)O)CC1", "test": "Inhibition of human DNA polymerase lambda at 40 uM using nucleotide as substrate", "outline": "as §1"}, "[5]": {"compound": "C/C(=C\\CC[C@H](C)C(=O)O)[C@H]1CC[C@H](C(=O)O)CC1", "test": "Inhibition of human DNA polymerase lambda at 20 uM using template primer as substrate", "outline": "as §1"}, "[6]": {"compound": "C/C(=C\\CC[C@H](C)C(=O)O)[C@H]1CC[C@H](C(=O)O)CC1", "test": "Inhibition of human DNA polymerase lambda at 20 uM using nucleotide as substrate", "outline": "as §1"}},
  "data": [
    {"protein": "DNA polymerase lambda (Homo sapiens), Q9UGP5 (protein) MDPRGILKAFPKRQKIHADASSKVLAKIPRREEGEEAEEWLSSLRAHVVRTGIGRARAELFEKQIVQHGGQLCPAQGPGVTHIVVDEGMDYERALRLLRLPQLPPGAQLVKSAWLSLCLQERRLVDVAGFSIFIPSRYLDHPQPSKAEQDASIPPGTHEALLQTALSPPPPPTRPVSPPQKAKEAPNTQAQPISDDEASDGEETQVSAADLEALISGHYPTSLEGDCEPSPAPAVLDKWVCAQPSSQKATNHNLHITEKLEVLAKAYSVQGDKWRALGYAKAINALKSFHKPVTSYQEACSIPGIGKRMAEKIIEILESGHLRKLDHISESVPVLELFSNIWGAGTKTAQMWYQQGFRSLEDIRSQASLTTQQAIGLKHYSDFLERMPREEATEIEQTVQKAAQAFNSGLLCVACGSYRRGKATCGDVDVLITHPDGRSHRGIFSRLLDSLRQEGFLTDDLVSQEENGQQQKYLGVCRLPGPGRRHRRLDIIVVPYSEFACALLYFTGSAHFNRSMRALAKTKGMSLSEHALSTAVVRNTHGCKVGPGRVLPTPTEKDVFRLLGLPYREPAERDW", "values": [
      {"measurement": "Vmax", "setting": "[1]", "result": 27, "unit": "pmol/h"},
      {"measurement": "Vmax", "setting": "[2]", "result": 40.8, "unit": "pmol/h"},
      {"measurement": "Vmax", "setting": "[3]", "result": 48.8, "unit": "pmol/h"},
      {"measurement": "Vmax", "setting": "[4]", "result": 32.3, "unit": "pmol/h"},
      {"measurement": "Vmax", "setting": "[5]", "result": 62.5, "unit": "pmol/h"},
      {"measurement": "Vmax", "setting": "[6]", "result": 40, "unit": "pmol/h"}
    ]}
  ]
}
